The subject of test [1] is CCRF-CEM. Kind of test: Anti-HIV-1 activity tested in human lymphocytic CEM cells. Format: functional, cell-based.
The target of test [2] is Acetylcholinesterase (Electrophorus electricus, UniProt O42275). The test is described as follows: Inhibitory activity towards Electrophorus electricus acetylcholinesterase.
In test [3] the target is Cholinesterase (Homo sapiens, UniProt P06276). The test is described as follows: Inhibitory activity towards human butyrylcholinesterase. The essentials:
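Modified Rappaport assay following acetylcholine chloride hydrolysis to acetic acid, with m-nitrophenol indicator in phosphate buffer at pH 7.8 and NaCl. The compound is added in DMSO, and the reaction is started with serum (human, mouse or calf). A420 is read at 25 °C at 0 and 5 min. Final inhibitor is 0.1, 0.5, 1, 5, 10, 30 and 50 µM. IC50 is interpolated from ΔE plots in the pseudolinear region.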

Cholinesterase, sequence (P06276 whole entry): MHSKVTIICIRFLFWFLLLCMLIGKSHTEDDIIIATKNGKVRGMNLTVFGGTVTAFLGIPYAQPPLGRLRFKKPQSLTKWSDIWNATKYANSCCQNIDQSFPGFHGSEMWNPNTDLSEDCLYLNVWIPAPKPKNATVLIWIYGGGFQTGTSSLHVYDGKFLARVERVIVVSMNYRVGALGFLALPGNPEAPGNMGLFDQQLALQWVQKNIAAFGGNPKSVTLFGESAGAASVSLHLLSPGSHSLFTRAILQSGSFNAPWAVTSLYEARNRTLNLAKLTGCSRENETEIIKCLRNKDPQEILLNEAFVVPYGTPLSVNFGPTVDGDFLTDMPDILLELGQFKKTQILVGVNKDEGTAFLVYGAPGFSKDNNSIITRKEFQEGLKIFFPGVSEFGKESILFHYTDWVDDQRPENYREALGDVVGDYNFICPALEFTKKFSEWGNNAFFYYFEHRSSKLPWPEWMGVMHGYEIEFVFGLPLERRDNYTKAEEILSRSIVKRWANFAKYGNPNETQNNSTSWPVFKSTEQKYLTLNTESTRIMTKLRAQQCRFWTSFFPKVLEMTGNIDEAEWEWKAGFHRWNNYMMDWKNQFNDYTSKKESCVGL
Acetylcholinesterase, sequence (O42275 whole entry): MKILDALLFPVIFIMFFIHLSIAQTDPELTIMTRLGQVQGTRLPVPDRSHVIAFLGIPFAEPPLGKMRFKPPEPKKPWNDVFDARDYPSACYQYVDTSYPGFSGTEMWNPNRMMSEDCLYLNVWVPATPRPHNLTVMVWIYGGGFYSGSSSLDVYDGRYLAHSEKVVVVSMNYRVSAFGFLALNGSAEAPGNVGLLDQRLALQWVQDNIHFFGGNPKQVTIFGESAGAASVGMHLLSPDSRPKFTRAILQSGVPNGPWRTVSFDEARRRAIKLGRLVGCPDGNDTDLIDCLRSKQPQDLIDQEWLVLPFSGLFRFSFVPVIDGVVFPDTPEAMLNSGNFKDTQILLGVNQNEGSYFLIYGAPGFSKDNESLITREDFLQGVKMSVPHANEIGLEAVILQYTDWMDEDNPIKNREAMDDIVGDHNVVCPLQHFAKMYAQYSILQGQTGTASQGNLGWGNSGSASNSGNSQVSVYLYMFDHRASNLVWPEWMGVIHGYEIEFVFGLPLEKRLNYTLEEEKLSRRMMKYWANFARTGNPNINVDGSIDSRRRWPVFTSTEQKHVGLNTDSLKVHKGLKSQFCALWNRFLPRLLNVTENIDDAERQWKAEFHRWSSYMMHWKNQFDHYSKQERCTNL

As usually defined, the EC50 is the concentration at which the effect is half-maximal. By IC50 is commonly meant the midpoint of a concentration-inhibition curve. Molecule `Cc1cn([C@H]2C=C[C@@H](CO[P@@]3(=O)OCc4cccc(C(C)(C)C)c4O3)O2)c(=O)[nH]c1=O` came in with an EC50 in test [1] of 0.13 µM. The IC50 in test [2] and in test [3] was more than 50 µM in each case.
For `Cc1cccc2c1OP(=O)(OC[C@@H]1C[C@@H](F)[C@H](n3cnc4c(N)ncnc43)O1)OC2` (some centres undefined), the IC50 was more than 50 µM in test [2] and 1.1 µM in test [3].
In the same order, the values of `O=C1NC(=O)N([C@H]2C[C@H](O)[C@@H](COP3(=O)OCc4cccc(-c5ccccc5)c4O3)O2)C[C@H]1/C=C/Br` (some centres undefined) are more than 50 µM and more than 50 µM.
The matching figures for `Cc1cccc2c1O[P@@](=O)(OC[C@H](CO)OCn1cnc3c(O)nc(N)nc31)OC2`: more than 50 µM and 23 µM.
On to `O=C1NC(=O)N([C@H]2C[C@H](O)[C@@H](CO[P@]3(=O)OCc4cccc(-c5ccccc5)c4O3)O2)CC1/C=C/Br` (some centres undefined), for which the IC50 in test [2] was more than 50 µM; in test [3] it was 3.7 µM.
In the same order, the values of `Cc1ccc2c(c1)COP(=O)(OC[C@@H]1C=C[C@H](n3cc(C)c(=O)[nH]c3=O)O1)O2` (some centres undefined) are more than 50 µM and 4.6 µM.
`Cc1cn(C2C=CC(COP3(=O)OCc4cc(CCC(=O)OCc5ccccc5)ccc4O3)O2)c(=O)[nH]c1=O` (centres undefined): in test [1], the concentration giving a half-maximal response (EC50) came to 0.08 µM. The figures for the IC50 in test [2] and in test [3] were more than 50 µM and 22 µM, respectively.
Consider `Cc1cc(C)c2c(c1)COP(=O)(OCC1C=CC(n3cc(C)c(=O)[nH]c3=O)O1)O2` (centres undefined), for which the IC50 is more than 50 µM in test [2] and 46 µM in test [3].
The matching figures for `Cc1cccc2c1OP(=O)(OC[C@H]1O[C@@H](N3C=NC4C(=O)N=C(N)N=C43)C[C@@H]1O)OC2` (some centres undefined): more than 50 µM and more than 50 µM.
Regarding `Cc1cccc2c1OP(=O)(OC[C@H]1O[C@@H](n3cc(C)c(=O)[nH]c3=O)C[C@@H]1O)OC2` (some centres undefined), the IC50 is more than 50 µM in test [2] and 36 µM in test [3].
The molecule `Cc1cccc2c1OP(=O)(OCC1CCC(n3cc(C)c(=O)[nH]c3=O)O1)OC2` (centres undefined) had an EC50 in test [1] of 4.3 µM. Moreover, the IC50 in test [2] is more than 50 µM; in test [3] it was 1 µM.
In the same order, the values of `Cc1cn(C2C=CC(COP3(=O)OCc4cc(C(C)(C)C)cc(C(C)(C)C)c4O3)O2)c(=O)[nH]c1=O` (centres undefined) are 1.1 µM, more than 50 µM and more than 50 µM.
For the molecule `Cc1cn(C2C=CC(COP3(=O)OCc4cccc(-c5ccccc5)c4O3)O2)c(=O)[nH]c1=O` (centres undefined), in test [1], the EC50 stood at 0.13 µM. Also, the values for the IC50 in test [2] and in test [3] were more than 50 µM and 0.35 µM, respectively.
Regarding `Cc1cn(C2C=CC(COP3(=O)OCc4cccc(CCC(=O)OCc5ccccc5)c4O3)O2)c(=O)[nH]c1=O` (centres undefined), a half-maximal effect in test [1] (EC50) was put at 0.15 µM. In addition, the IC50 is more than 50 µM in test [2] and 2.8 µM in test [3].
The matching figures for `Cc1cn(C2C=CC(COP3(=O)Oc4ccccc4C(C(Cl)(Cl)Cl)O3)O2)c(=O)[nH]c1=O` (centres undefined): 0.19 µM, more than 50 µM and 27 µM.
In the same order, the values of `CCCCC1OP(=O)(OCC2C=CC(n3cc(C)c(=O)[nH]c3=O)O2)Oc2cccc(Cl)c21` (centres undefined) are 0.19 µM, more than 50 µM and 13 µM.
In the same order, the values of `Cc1cn(C2C=CC(COP3(=O)OCc4c(ccc5ccccc45)O3)O2)c(=O)[nH]c1=O` (centres undefined) are 0.09 µM, more than 50 µM and 3.9 µM.
`Cc1cccc2c1OP(=O)(OCC1C=CC(n3cnc4c(O)nc(N)nc43)C1)OC2` (centres undefined): in test [1], the EC50 was found to be 0.47 µM. Besides, the IC50 was more than 50 µM in test [2] and 2.5 µM in test [3].
For the molecule `Cc1cn(C2C=CC(COP3(=O)OCc4cc(C(C)(C)C)ccc4O3)O2)c(=O)[nH]c1=O` (centres undefined), a half-maximal response in test [1] (EC50) required 0.14 µM. For the same molecule, the IC50 was more than 50 µM in test [2] and 5.6 µM in test [3].
The matching figures for `Cc1cn([C@H]2C=C[C@@H](COP3(=O)OCc4cccc(C(C)(C)C)c4O3)O2)c(=O)[nH]c1=O` (some centres undefined): 0.18 µM, more than 50 µM and 4.2 µM.
With `Cc1cn([C@H]2C=C[C@@H](COP3(=O)OCc4ccccc4O3)O2)c(=O)[nH]c1=O` (some centres undefined), the values for the IC50 in test [2] and in test [3] were more than 50 µM and 0.77 µM, respectively.
In the same order, the values of `Cc1cccc2c1OP(=O)(OC[C@@H]1C=C[C@H](n3cc(C)c(=O)[nH]c3=O)O1)OC2` (some centres undefined) are more than 50 µM and 1.2 µM.
In the case of `CCC(C)c1ccc2c(c1)COP(=O)(OCC1C=CC(n3cc(C)c(=O)[nH]c3=O)O1)O2` (centres undefined), the EC50 in test [1] turned out to be 1.9 µM. Besides, the IC50 is more than 50 µM in test [2] and 3.3 µM in test [3].
In the case of `CCOC(=O)CC1OP(=O)(OCC2C=CC(n3cc(C)c(=O)[nH]c3=O)O2)Oc2cccc(Cl)c21` (centres undefined), the EC50 in test [1] came to 0.14 µM. In addition, the IC50 in test [2] and in test [3] was more than 50 µM in each case.
In test [1], `Cc1cn(C2C=CC(COP3(=O)Oc4ccccc4C(CCl)O3)O2)c(=O)[nH]c1=O` (centres undefined) gave an EC50 of 0.19 µM. Moreover, the IC50 in test [2] was more than 50 µM; in test [3] it was 3.9 µM.
Turning to `Cc1cn(C2C=CC(COP3(=O)Oc4cccc(Cl)c4C(C)O3)O2)c(=O)[nH]c1=O` (centres undefined), the response in test [1] was half-maximal at 0.19 µM (EC50). Besides, the results for the IC50 in test [2] and in test [3] were more than 50 µM and 1.8 µM, respectively.
For `Cc1cccc2c1OP(=O)(OCC1OC(n3cc(C)c(=O)[nH]c3=O)CC1=O)OC2` (centres undefined), the IC50 in test [2] and in test [3] was more than 50 µM throughout.
Take `Cc1cn(C2C=CC(COP3(=O)OCc4c(Cl)cccc4O3)O2)c(=O)[nH]c1=O` (centres undefined): the EC50 in test [1] amounted to 0.09 µM. Besides, the IC50 in test [2] is more than 50 µM; in test [3], 0.57 µM.
In test [1], `COC(=O)CCc1ccc2c(c1)COP(=O)(OCC1C=CC(n3cc(C)c(=O)[nH]c3=O)O1)O2` (centres undefined) displayed an EC50 of 0.24 µM. For the same molecule, the IC50 was more than 50 µM in test [2] and 8.8 µM in test [3].
In test [1], `COC(=O)CCc1cccc2c1OP(=O)(OCC1C=CC(n3cc(C)c(=O)[nH]c3=O)O1)OC2` (centres undefined) registered an EC50 of 0.16 µM. In addition, the IC50 is more than 50 µM in test [2] and 2.7 µM in test [3].
The matching figures for `Cc1cn(C2C=CC(COP3(=O)OCc4cc5ccccc5cc4O3)O2)c(=O)[nH]c1=O` (centres undefined): 0.41 µM, more than 50 µM and 0.41 µM.
With `Cc1cccc2c1OP(=O)(OCC1CC(O)C(n3cnc4c(N)ncnc43)O1)OC2` (centres undefined), the figures for the IC50 in test [2] and in test [3] were more than 50 µM and 28 µM, respectively.
Molecule `Cc1cn(C2C=CC(COP3(=O)OCc4cc(CCC(=O)OC(C)(C)C)ccc4O3)O2)c(=O)[nH]c1=O` (centres undefined) came in with an EC50 in test [1] of 0.18 µM. Further, the IC50 in test [2] is more than 50 µM; in test [3], 4.4 µM.
In test [1], `CCC(C)c1cccc2c1OP(=O)(OCC1C=CC(n3cc(C)c(=O)[nH]c3=O)O1)OC2` (centres undefined) returned an EC50 of 0.08 µM. Besides, the IC50 in test [2] is more than 50 µM; in test [3], 2 µM.
The matching figures for `Cc1cn(C2C=CC(COP3(=O)OCc4cc(CCC(=O)O)ccc4O3)O2)c(=O)[nH]c1=O` (centres undefined): 0.14 µM, more than 50 µM and more than 50 µM.
In the case of `Cc1cn(C2C=CC(COP3(=O)OCc4cccc(CCC(=O)O)c4O3)O2)c(=O)[nH]c1=O` (centres undefined), in test [1], it took 0.19 µM to reach a half-maximal effect (EC50). The IC50 in test [2] and in test [3] was more than 50 µM in each case.
In test [1], `Cc1cn(C2C=CC(COP3(=O)Oc4ccccc4C(C(Cl)Cl)O3)O2)c(=O)[nH]c1=O` (centres undefined) returned an EC50 of 0.16 µM. Also, the IC50 in test [2] was more than 50 µM; in test [3], 26 µM.
